From ChEMBL document CHEMBL1156517, “Targeting thyroid hormone receptor-beta agonists to the liver reduces cholesterol and triglycerides and improves the therapeutic index” (Proc Natl Acad Sci U S A, 2007)

Legend:
[1] = AUC (0 to 24 hrs) in Sprague-Dawley rat at 5 mg/kg, iv; format: ADME, organism-based; design: time < 24 hr, dose 5 mg/kg, route intravenous; conditions: plasma
Method in brief: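 Male SD rats received MB07344 at 5 mg/kg i.v. Pharmacokinetic parameters, including AUC over 0–24 h, were derived from the temporal plasma concentration profile of MB07344.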

[2] = Cmax in Sprague-Dawley rat at 5 mg/kg, iv; format: ADME, organism-based; design: dose 5 mg/kg, route intravenous; conditions: in vivo
Method in brief: (§1)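 Male SD rats received a 5 mg/kg i.v. dose. Parameters were derived from the plasma concentration–time profile of the parent and its active metabolite.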

[3] = Volume of distribution in Sprague-Dawley rat at 5 mg/kg, iv; format: ADME, organism-based; design: dose 5 mg/kg, route intravenous; conditions: in vivo
[4] = AUC (0 to 24 hrs) in Sprague-Dawley rat at 10 mg/kg, iv; format: ADME, organism-based; design: time < 24 hr, dose 10 mg/kg, route intravenous; conditions: plasma
Method in brief: (§2)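 Male SD rats, naïve or bile duct-cannulated (n = 3 per group), given MB07344 at 10 mg/kg i.v. MB07344 measured in plasma and in collected bile. AUC over 0–24 h taken from the plasma concentration–time profile.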

Hepatocyte = assay: Cmax per10'6 cells in Sprague-Dawley rat hepatocytes at 10 uM; format: ADME, Liver; design: dose 10 uM
Method in brief: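 Freshly isolated rat hepatocytes were incubated with compound. Intracellular levels of the active phosphonate were followed over time and expressed per 10⁶ cells, giving Cmax and tmax.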

[5] = Drug excretion in Sprague-Dawley rat feces at 2 mg/kg, iv after 96 hrs; format: ADME, organism-based; design: dose 2 mg/kg, route intravenous; conditions: faeces, read-out: Activity
Method in brief: (§3)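 Mass balance used male SD rats (n = 6) given [³H]-labelled compound (2 mg/kg, 45.5 mCi/mmol) as an i.v. bolus. Cumulative radioactivity in urine, wash and feces was monitored at 0, 12, 24, 48, 72 and 96 h.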

[6] = Drug excretion in bile duct-canulated Sprague-Dawley rat bile at 10 mg/kg, iv; format: ADME, organism-based; design: dose 10 mg/kg, route intravenous; conditions: read-out: Activity
Method in brief: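 Naïve and bile duct-cannulated SD rats (n = 3 per group) received 10 mg/kg i.v. Compound levels were measured in the collected bile and in plasma.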

[7] = Clearance in Sprague-Dawley rat at 5 mg/kg, iv; format: ADME, organism-based; design: dose 5 mg/kg, route intravenous; conditions: in vivo; method in brief: as §1
[8] = AUC (0 to 24 hrs) in bile-diverted Sprague-Dawley rat at 10 mg/kg, iv; format: ADME, organism-based; design: time < 24 hr, dose 10 mg/kg, route intravenous; conditions: plasma; method in brief: as §2
[9] = Drug excretion in Sprague-Dawley rat urine at 2 mg/kg, iv after 96 hrs; format: ADME, organism-based; design: dose 2 mg/kg, route intravenous; conditions: read-out: Activity; method in brief: as §3
[10] = Half life in Sprague-Dawley rat at 5 mg/kg, iv; format: ADME, organism-based; design: dose 5 mg/kg, route intravenous; conditions: in vivo
Method in brief: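 Male SD rats given a single 5 mg/kg i.v. dose. Half-life derived from the plasma concentration–time profile of the parent compound.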

[11] = biological target: Thyroid hormone receptor beta (Homo sapiens, UniProt P10828); assay: Displacement of [125I]T3 from recombinant thyroid hormone receptor beta expressed in sf9 cells by scintillation proximity assay
[12] = Inhibition of CYP3A in Sprague-Dawley rat liver microsome at 10 uM; format: ADME; conditions: microsomes
[13] = biological target: Thyroid hormone receptor alpha (Homo sapiens, UniProt P10827); assay: Displacement of [125I]T3 from recombinant thyroid hormone receptor alpha expressed in sf9 cells by scintillation proximity assay
Thyroid hormone receptor alpha, sequence (P10827 whole entry): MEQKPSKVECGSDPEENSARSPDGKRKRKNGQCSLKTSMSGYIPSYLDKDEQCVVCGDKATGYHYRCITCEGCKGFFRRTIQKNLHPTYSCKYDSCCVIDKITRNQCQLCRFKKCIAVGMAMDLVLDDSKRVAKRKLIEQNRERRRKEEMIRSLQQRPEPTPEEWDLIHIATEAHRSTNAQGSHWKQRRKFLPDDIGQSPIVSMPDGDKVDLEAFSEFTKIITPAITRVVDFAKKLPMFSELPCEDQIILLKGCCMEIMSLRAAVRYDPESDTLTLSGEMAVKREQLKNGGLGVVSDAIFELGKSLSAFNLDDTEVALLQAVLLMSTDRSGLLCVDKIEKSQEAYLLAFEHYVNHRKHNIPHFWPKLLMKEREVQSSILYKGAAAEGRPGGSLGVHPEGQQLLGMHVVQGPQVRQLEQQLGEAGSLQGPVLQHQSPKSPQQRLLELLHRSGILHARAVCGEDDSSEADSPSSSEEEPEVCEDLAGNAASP

Thyroid hormone receptor beta, sequence (P10828 whole entry): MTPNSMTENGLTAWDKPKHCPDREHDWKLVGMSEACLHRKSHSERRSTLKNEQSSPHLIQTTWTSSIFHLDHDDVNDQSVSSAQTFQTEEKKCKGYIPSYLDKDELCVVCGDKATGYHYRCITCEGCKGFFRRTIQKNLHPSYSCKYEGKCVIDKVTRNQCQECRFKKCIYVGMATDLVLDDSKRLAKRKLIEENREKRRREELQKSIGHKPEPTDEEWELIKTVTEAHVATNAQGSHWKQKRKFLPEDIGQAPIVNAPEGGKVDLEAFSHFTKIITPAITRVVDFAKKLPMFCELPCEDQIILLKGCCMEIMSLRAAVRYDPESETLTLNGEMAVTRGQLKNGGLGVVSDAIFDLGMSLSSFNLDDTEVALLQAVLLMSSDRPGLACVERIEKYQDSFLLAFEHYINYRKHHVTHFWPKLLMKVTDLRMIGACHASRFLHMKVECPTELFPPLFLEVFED

AUC(0-t) at 24 h [1]: 16600 ng·h/mL | Cmax [2]: 40400 ng/mL | Vd [3]: 0.39 L/kg | AUC(0-t) at 24 h [4]: 35100 ng·h/mL | Cmax (Hepatocyte): 1.77 nmol | dose excreted at 96 h [5]: 98% | dose excreted [6]: 50% | clearance [7]: 4.67 mL/min/kg | AUC(0-t) at 24 h [8]: 48100 ng·h/mL | dose excreted at 96 h [9]: 2% | half-life [10]: 1.27 h | Ki [11]: 2.17 nM | Activity [12]: Not Active | Ki [13]: 35.2 nM
SMILES: Cc1cc(OCP(=O)(O)O)cc(C)c1Cc1ccc(O)c(C(C)C)c1 [MB07344]
